Rows were chosen to be rich in hits. Some 4% of all compounds tested hit in one or more screens of this group.
TAAR1 ag = agonists of human TAAR1; Q96RJ0; activation, % at 3 µM; 360,000 compounds, 0.99% hits; CHO RD-HGA16 TAAR1, Fluo-8 calcium fluorescence; vehicle wells 0%, saturating PEA agonist 100%;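 active = activation above the mean activation of all test compounds in the run plus 3 SD, cut at about 38% in these data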
Target sequence (Q96RJ0 whole entry, looked up): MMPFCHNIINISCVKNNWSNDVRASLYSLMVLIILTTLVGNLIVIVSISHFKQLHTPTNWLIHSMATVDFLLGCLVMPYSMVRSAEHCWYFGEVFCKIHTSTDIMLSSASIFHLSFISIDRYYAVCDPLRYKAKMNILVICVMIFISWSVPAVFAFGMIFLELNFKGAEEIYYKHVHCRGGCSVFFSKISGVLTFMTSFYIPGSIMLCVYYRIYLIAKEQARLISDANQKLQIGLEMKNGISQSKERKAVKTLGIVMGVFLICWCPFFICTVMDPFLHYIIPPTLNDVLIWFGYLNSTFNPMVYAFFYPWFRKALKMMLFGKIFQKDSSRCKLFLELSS
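System: CHO-derived RD-HGA16 cells with stable Gα16 and human TAAR1. Times: 17-24 h plating, Fluo-8 75 min 37 °C, 30 min RT. Measured by: calcium-sensitive Fluo-8 signal, excitation 470-495, emission 515-575 nm. Read-out basis: % activation relative to PEA EC100 response. Control set: DMSO and PEA EC100. Repeats: no replicates (n 1).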
OX1R antag-1 = OX1R (human) antagonism; O43613; OX1R-expressing cells, FRET antagonist read-out; inhibition, % at 6.6 µM; 330,000 compounds, 1.8% hits; AID 485270; in the data active = inhibition mostly above about 38%, no sharp cut-off; inactive = mostly below about 40%;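 note: 0% = agonist challenge alone and 100% = reference antagonist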
Target sequence (O43613 whole entry, looked up): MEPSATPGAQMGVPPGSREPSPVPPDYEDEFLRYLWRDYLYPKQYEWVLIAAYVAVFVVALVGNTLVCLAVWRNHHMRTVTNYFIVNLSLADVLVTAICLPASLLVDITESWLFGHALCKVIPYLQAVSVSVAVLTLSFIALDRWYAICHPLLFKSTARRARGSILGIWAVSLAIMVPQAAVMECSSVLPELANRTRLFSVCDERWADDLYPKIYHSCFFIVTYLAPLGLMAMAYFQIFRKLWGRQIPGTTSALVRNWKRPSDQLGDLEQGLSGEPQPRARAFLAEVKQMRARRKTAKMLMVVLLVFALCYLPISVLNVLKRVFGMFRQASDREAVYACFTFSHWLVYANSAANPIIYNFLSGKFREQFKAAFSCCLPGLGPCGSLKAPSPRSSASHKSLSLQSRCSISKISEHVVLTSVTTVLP
TAAR1 antag = antagonists of human TAAR1; 360,000 compounds, 1.5% hits; CHO RD-HGA16 TAAR1, Fluo-8 calcium fluorescence, antagonist; Q96RJ0; inhibition, % at 3 µM;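 active = inhibition above a per-plate cutoff, the mean inhibition of test compounds on that plate plus 3 SD, cut at about 49% in these data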;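 note: 0% = DMSO plus EC80 beta-PEA response and 100% = DMSO alone without agonist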
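Test system: CHO RD-HGA16 cells bearing hTAAR1 | Reagent: β-PEA, EC80 | Compound dosing: 3 µM, single point | Schedule: Dye loading 75 min at 37 °C, then 30 min room temperature | Signal: Calcium fluorescence with Fluo-8 | Evaluation: Percent inhibition of PEA-evoked calcium signal, max/basal emission ratio | Control set: DMSO-only wells and EC80 β-PEA-stimulated wells | Repeats: Singlicate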
CHO parental Ca = counter-screen: ATP calcium response change in parental CHO cells; parental CHO-K1, ATP-induced calcium, Fluo-8 fluorescence; inhibition, % at 5.6 µM; 330,000 compounds, 0.63% hits; AID 463079;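 active = inhibition above that plate's mean sample inhibition plus 3 SD, cut at about 26% in these data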;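 note: 0% = ATP-challenged DMSO wells and 100% = DMSO wells without ATP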
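Test system: parental CHO cells; detection: calcium-sensitive Fluo-8 fluorescence; evaluation: percent inhibition of calcium signal; also added: ATP as calcium-mobilizing challenge; repeats: one well per compound; control set: ATP-challenged DMSO wells low, unchallenged DMSO wells high; compound: single nominal dose of 5.6 µM per compound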
OX1R antag-2 = blocks the human orexin 1 receptor | inhibition, % at 5 µM | 330,000 compounds, 0.43% hits | CHO/OX1R cells, Fluo-8 calcium fluorescence, orexin A;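 active = inhibition above its plate's threshold, mean inhibition of all tested compounds on the plate plus 3 SD, cut at about 37% in these data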;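 note: 0% = orexin A challenge wells and 100% = SB-334867-A antagonist wells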
TAAR1 nonsel count = nonselective antagonism, TAAR1 counter-screen; shares compounds with TAAR1 antag; inhibition, % at 3 µM; counterscreen cell line, calcium fluorescence, antagonist mode; 2,400 compounds, 77% hits; in the data active = inhibition above about 22%;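 note: CHO-Ga16 host cells stimulated with ATP at an EC80 level; 0% = agonist EC80 plus vehicle and 100% = vehicle without agonist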
TAAR1 ant conf = confirmation of human TAAR1 antagonists; AID 651785; TAAR1-expressing cells, fluorescence antagonist read-out; 2,400 compounds, 40% hits; shares compounds with TAAR1 antag; inhibition, % at 3 µM; in the data active = inhibition above about 49%;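 note: CHO-Ga16 host cells challenged with agonist PEA near its EC80; 0% = agonist at EC80 plus vehicle and 100% = vehicle with no agonist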
Ga16 nonsel ag = nonselective Ga16 agonism, counter-screen; shares compounds with TAAR1 antag; Ga16-expressing cells, calcium fluorescence, agonist counterscreen; activation, % at 3 µM; 2,400 compounds, 18% hits; in the data active = activation above about 12%;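 note: 0% = vehicle wells and 100% = saturating stimulus response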
TAAR1 ag counter = counter-screen for human TAAR1 antagonists: TAAR1 agonists; 2,400 compounds, 2% hits; shares compounds with TAAR1 antag; activation, % at 3 µM; AID 651955; hTAAR1 cell line, fluorescence activation, agonist mode; in the data active = activation above about 37%;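 note: CHO cells stably expressing TAAR1 with calcium dye readout; 0% = DMSO vehicle and 100% = full agonist response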
Starred values were filed as active, the others as inactive; x = not tested or not shown.

SMILES	TAAR1 ag	OX1R antag-1	TAAR1 antag	CHO parental Ca	OX1R antag-2	TAAR1 nonsel count	TAAR1 ant conf	Ga16 nonsel ag	TAAR1 ag counter
CCCCNc1nc(N(C)c2ccccc2)nc(-n2ccnc2)n1	17.2	26.3	50.1*	-22.8	-31.8	3.4	-4.7	-0.2	0.3
COc1cc2c(cc1OC)-c1nnc(-c3cccs3)n1C(C)(C)C2	1.3	12.7	49.6*	-8.7	-24.8	8.0	38.3	2.5	-2.3
CCN(CC)S(=O)(=O)c1cccc(N=NC2=C(O)CCCC2=O)c1	-1.2	11.9	15.4	-2.4	-16.9	x	x	x	x
Cc1cc(C(=O)CSc2ccc(F)cc2)cc(C)c1OC(=S)N(C)C	4.2	24.1	78.1*	-0.8	-14.5	34.5*	60.4*	10.6	8.0
CCN1CCN(c2c(S(=O)(=O)c3ccc(Cl)cc3)cnc3ccccc23)CC1	6.6	x	28.7	x	x	x	x	x	x
O=C(NCc1ccco1)c1cccc(-c2nnc(-c3ccccc3)o2)c1	10.8	44.4	61.7*	-9.6	-13.4	22.0*	42.3	6.5	9.7
CCc1nc2ccccc2c(C(=O)OCCN2C(=O)c3ccccc3C2=O)c1C	3.8	45.5	66.4*	-29.8	-19.8	26.1*	43.7	6.3	5.0
Cc1cccc(OCC(=O)NNC(=O)C2CCN(c3ncnc4sc(C)c(C)c34)CC2)c1	19.4	29.7	75.0*	-19.6	-24.8	35.9*	51.6*	11.1	20.1
NC1C2CN(c3nc4c(cc3F)c(=O)c(C(=O)O)cn4-c3ccc(F)cc3F)CC12 (stereo not given)	x	6.1	x	2.6	-13.5	x	x	x	x
Nc1nc(N)c2ncc(C(=O)CCc3ccccc3)nc2n1	16.0	35.6	-6.6	-16.6	-23.2	x	x	x	x
COc1ccc(C2CC(=O)C(c3ccccc3C)=CN2Cc2ccccc2)cc1 (stereo not given)	6.9	x	56.1*	x	x	20.8	36.3	3.7	3.2
NC(=O)c1nsc(C(=O)N(Cc2ccc(F)cc2)C(C(=O)NCC2CCCO2)c2ccc(F)cc2)c1N (stereo not given)	0.5	22.9	-8.4	-19.1	-31.2	x	x	x	x
CCN(CC)S(=O)(=O)c1ccc(NC(=O)c2cc(-c3ccccc3)nc3ccccc23)cc1	3.0	0.8	54.4*	-6.9	-14.5	27.1*	35.3	7.7	-1.6
O=C(NC(=S)Nc1ccccc1O)c1ccccc1Cl	8.2	17.0	-3.1	-13.2	-25.9	x	x	x	x
Cc1cc(/C=C(\C#N)C(=O)NCc2cccs2)c(C)n1-c1ccccc1F	1.6	38.2	68.5*	-13.9	-3.4	17.1	61.1*	2.4	3.9
CCOC(=O)c1c[nH][nH]c1=O	1.8	-1.1	1.5	-1.0	5.7	x	x	x	x
CN(C(=O)c1cccc(Nc2ccc(-c3ccc4c(c3)OCCO4)nn2)c1)C1CCCCC1	12.8	21.7	53.9*	-32.5	-4.7	13.1	31.4	5.2	14.6
COc1ccc(-c2cc(C(=O)Nc3ccccc3N3CCOCC3)c3ccccc3n2)cc1OC	5.6	41.8	59.3*	2.3	-21.8	23.6*	45.3	5.7	3.2
Cc1ccc(C)c(NC(=O)/C(C#N)=C/c2cn(CC(=O)NCc3ccco3)c3ccccc23)c1	2.2	29.0	102.8*	-2.9	-1.1	5.8	12.2	6.9	6.1
O=C(Nc1ccc(COc2ccccc2)cc1)c1cccc([N+](=O)[O-])c1	28.2	21.9	60.2*	3.4	-21.4	28.2*	67.7*	10.7	26.9
COc1cccc(-c2nnc3sc(-c4ccc(C)cc4)nn23)c1	x	12.0	x	-12.4	-14.4	x	x	x	x
O=C(c1cc(-c2ccccc2Cl)nc2ccccc12)N1CCN(c2ccccc2O)CC1	13.9	7.5	59.3*	-16.4	-14.5	22.2*	36.5	7.2	5.6
Cc1n[nH]c(C)c1N1C(=O)c2cccc3cc(Br)cc(c23)C1=O	-2.7	46.0	-22.0	-6.9	-8.7	x	x	x	x
COc1ccccc1NC(=S)N(CCCN(C)C)Cc1cc2cc3c(cc2[nH]c1=O)OCO3	2.7	21.1	-10.9	-25.5	-5.8	x	x	x	x
Cc1ccccc1OCC(=O)NNC(=O)C1CCN(c2ncnc3sc(C)c(C)c23)CC1	24.5	22.2	69.9*	-13.9	-26.7	38.8*	56.5*	13.5*	29.9
SMILES	TAAR1 ag	OX1R antag-1	TAAR1 antag	CHO parental Ca	OX1R antag-2	TAAR1 nonsel count	TAAR1 ant conf	Ga16 nonsel ag	TAAR1 ag counter
CCOP(=O)(OCC)c1ccc2ccc3ccccc3c(=O)c2c1	7.2	11.4	21.3	-24.7	-19.2	x	x	x	x
COc1ccc(C(=O)N2N=C(c3ccc(NS(C)(=O)=O)cc3)CC2c2cccs2)cc1 (stereo not given)	15.8	3.3	59.3*	-4.7	-19.6	30.1*	44.6	9.9	10.6
O=C1ON=C(c2ccccc2)/C1=C/c1ccc(-c2ccccc2[N+](=O)[O-])o1	20.2	22.4	56.8*	2.1	6.1	65.7*	63.2*	19.3*	17.9
CCN(CC)S(=O)(=O)c1ccc(N2CCOCC2)c(NC(=O)c2c3c(nc4ccccc24)CCC3)c1	13.1	1.6	55.7*	-34.0	-21.8	18.4	35.9	7.1	6.9
O=[N+]([O-])c1ccc(O)c(C(C#Cc2ccccc2)N2CCOCC2)c1 (stereo not given)	10.2	54.0	-6.2	8.8	14.0	x	x	x	x
COc1ccc(/C=C(\C#N)C(=O)N2COCC2(C)C)cc1	2.6	6.6	3.9	-0.7	-15.3	x	x	x	x
Cc1ccc(CNC(=O)c2ccccc2SCC(=O)NCC2CCCCC2)cc1	12.4	8.9	62.6*	-6.9	-20.9	26.2*	45.1	9.1	7.1
C[C@H]1CN(C(=O)OC(C)(C)C)CCN1c1ccc(N2CCS(=O)(=O)CC2)c(C#N)c1	21.1	x	66.6*	x	x	46.8*	59.9*	16.2*	13.2
CCN(CC)S(=O)(=O)c1ccc(N2CCOCC2)c(NC(=O)c2cc(-c3ccccn3)nc3ccccc23)c1	18.0	x	71.3*	x	x	27.2*	52.1*	8.3	10.9
COc1ccccc1NC(=O)Cn1nnc(-c2ccccc2NC(=O)c2ccco2)n1	12.6	17.1	55.6*	-13.7	-21.0	21.2	35.2	8.7	13.1
O=C(NCCCN1CCOCC1)c1cc(Cl)ccc1Cl	3.3	7.2	-3.3	-7.8	-10.6	x	x	x	x
CCOC(=O)CSc1nnc(CNc2cccc(Cl)c2)n1-c1ccccc1	6.2	-3.4	12.1	-30.4	-12.6	x	x	x	x
Cc1c(NC(=O)c2cc(-c3ccccc3)nc3ccccc23)c(=O)n(-c2ccccc2)n1C	13.9	13.4	59.3*	-20.4	-10.2	27.8*	50.2*	9.8	9.9
COC(=O)C1=C(C)N(Cc2cccc(C(F)(F)F)c2)C(=NCc2ccc(C(F)(F)F)cc2)NC1c1cccc(C(F)(F)F)c1 (stereo not given)	7.6	x	18.8	x	x	x	x	x	x
